Data: ChEMBL document CHEMBL1145814, “Antiretroviral activity of semisynthetic derivatives of glycopeptide antibiotics” (J Med Chem, 2003)
pEC50, pIC50: −log10 of the molar value. Values after ≈ are worked out from the molar mass of the structure shown. Values joined by “and” are separate entries in the source; they are usually repeats but may differ in a detail not shown here. Equal entries are not always repeated.

Assays:
Mus musculus [1] = species: Mus musculus; test: Minimal inhibitory concentration required to cause a microscopic detectable alteration of C3H/3T3 embryo murine fibroblast cell morphology; assay type: functional
How it was run: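 Uninfected C3H/3T3 murine embryo fibroblast cultures were exposed to test compound and checked microscopically for changes in cell morphology. The MIC is the concentration causing a microscopically detectable alteration of morphology.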

CCRF-CEM = test: Inhibitory concentration against proliferation of human T-lymphocytic (CEM) cells; assay type: functional, cell-based
How it was run: (§1)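 (5–7.5) × 10^4 cells per well were incubated with test compound at 37 °C in a humidified CO2 atmosphere. L1210 murine leukemia cells grew for 48 h, and CEM and Molt4/clone 8 human lymphocytes grew for 72 h. Cells were then counted with a Coulter counter. IC50 is the concentration inhibiting proliferation by 50%.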

[2] = test system: Human immunodeficiency virus 2; test: Concentration required to protect human T-lymphocytic cells against the cytopathogenicity of HIV-2; assay type: functional, organism-based
[3] = test system: Human immunodeficiency virus 1; test: Effective concentration of compound required to protect human T-lymphocytic cells against the cytopathogenicity of HIV-1; assay type: functional, organism-based
L1210 = test: Inhibitory concentration of compound against proliferation of murine lukemia cells L1210 was determined; assay type: functional, cell-based; conditions: Mus musculus; how it was run: as §1
MOLT-4 = test: Inhibitory concentration of compound against proliferation of human T-lymphocytic cells MOLT-4/C8 was determined; assay type: functional, cell-based; how it was run: as §1
Mus musculus [4] = species: Mus musculus; test: Effective concentration of compound required to protect C3H/3T3 embryo murine fibroblasts against the MSV induced transformation; assay type: functional, organism-based
How it was run: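 Monolayer murine embryo fibroblast C3H/3T3 cultures were infected with Moloney murine sarcoma virus at 75 focus-forming units and cultured with test compound. Transformation was examined microscopically on day 6 postinfection. EC50 is the concentration protecting cells against MSV-induced transformation by 50%.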

| Compound | pIC50 (CCRF-CEM; Homo sapiens, CCRF-CEM) | pIC50 (CCRF-CEM; ccrf-cem) | pEC50 [2] | pEC50 [3] | pIC50 (L1210) | pIC50 (MOLT-4) | pEC50 ([2]; Human immunodeficiency virus 2) | pEC50 ([3]; Human immunodeficiency virus 1) | MIC (Mus musculus [1]) | pEC50 (Mus musculus [4]; Mus musculus, C3H/3T3) | pEC50 (Mus musculus [4]) |
| --- | --- | --- | --- | --- | --- | --- | --- | --- | --- | --- | --- |
| CCCCc1ccc(CN2CCN(Cc3c(O)cc4c(c3O)-c3cc(ccc3O)C3NC(=O)C5NC(=O)C6NC(=O)C(Cc7ccc(c(Cl)c7)Oc7cc5cc(c7O)Oc5ccc(cc5Cl)C(O)C(NC3=O)C(=O)N[C@H]4C(=O)NC)NC(=O)C(N)c3ccc(O)c(c3)Oc3cc(O)cc6c3)CC2)cc1 (stereo not given in full) | < 3.30 | < 3.60 | 5.52 and 5.20 | 5.77 and 5.46 | 4.21 | < 3.30 | – | – | > 20 µM | 5.44 | – |
| COC(=O)[C@H]1NC(=O)C2NC(=O)C(NC(=O)[C@@H]3NC(=O)[C@H]4NC(=O)[C@H](NC(=O)[C@H](N)c5ccc(O)c(c5)Oc5cc4cc(O)c5C)[C@H](O)c4ccc(cc4)Oc4cc3cc(c4OC3OC(CO[C@H]4O[C@H](C)[C@@H](O)[C@@H](O)[C@@H]4O)C(O)C(O)C3OC3OC(CO)C(O)C(O)C3OC3OCC(O)C(O)C3O)Oc3ccc(cc3)[C@H]2O[C@@H]2C[C@@H](N)[C@@H](O)[C@@H](C)O2)c2ccc(O)c(c2)-c2c(O[C@@H]3O[C@H](CO)[C@@H](O)[C@@H](O)[C@@H]3O)cc(O)cc21 (stereo not given in full) | < 3.30 | – | – | – | < 3.30 | < 3.30 | < 3.60 | < 3.60 | > 100 µM | < 4.00 | – |
| CNC1C(=O)NC2Cc3ccc(cc3)Oc3cc4cc(c3O)Oc3ccc(cc3Cl)C(O)C3NC(=O)C(NC(=O)C4NC(=O)C(NC2=O)c2cc(cc(O)c2Cl)Oc2cc1ccc2O)c1ccc(O)c(c1)-c1c(O)cc(O)cc1[C@H](C(=O)O)NC3=O (stereo not given in full) | < 3.30 | – | – | – | < 3.30 | < 3.30 | < 4.30 | 4.40 | > 100 µM | 4.09 | – |
| CN(C)CCCNC(=O)[C@@H]1NC(=O)C2NC(=O)C(NC(=O)C3NC(=O)C4NC(=O)C(Cc5ccc(c(Cl)c5)Oc5cc3cc(c5O)Oc3ccc(cc3Cl)C2O)NC(=O)C(N)c2ccc(O)c(c2)Oc2cc(O)cc4c2)c2ccc(O)c(c2)-c2c1cc(O)c(CNC1C3CC4CC(C3)CC1C4)c2O (stereo not given in full) | < 3.30 | < 3.60 | 5.10 and 4.66 | 5.40 | < 3.30 | < 3.30 | – | 5.60 | 20 µM (≈ 28.9 µg/mL) | 4.92 | – |
| CNC(CC(C)C)C(=O)NC1C(=O)NC(CC(N)=O)C(=O)NC2C(=O)NC3C(=O)NC(C(=O)N[C@@H](C(=O)O)c4cc(O)c(CN5CCN(Cc6ccc(-c7ccccc7)cc6)CC5)c(O)c4-c4cc3ccc4O)C(O)c3ccc(cc3)Oc3cc2cc(c3O)Oc2ccc(cc2Cl)C1O (stereo not given in full) | < 3.30 | – | – | – | 3.60 | < 3.30 | 4.92 | 5.26 | > 100 µM | 4.89 | – |
| CN[C@H](CC(C)C)C(=O)N[C@H]1C(=O)N[C@@H](CC(N)=O)C(=O)N[C@H]2C(=O)N[C@H]3C(=O)N[C@H](C(=O)N[C@H](C(=O)O)c4cc(O)cc(O)c4-c4cc3ccc4O)[C@H](O[C@H]3C[C@](C)(N)[C@@H](O)[C@H](C)O3)c3ccc(cc3)Oc3cc2cc(c3O[C@@H]2O[C@H](CO)[C@@H](O)[C@H](O)[C@H]2O[C@H]2C[C@](C)(N)[C@@H](O)[C@H](C)O2)Oc2ccc(cc2Cl)[C@H]1O | < 3.30 | – | – | – | < 3.30 | < 3.30 | < 3.60 | < 3.60 | > 100 µM | < 4.00 | – |
| CCCCc1ccc(CN2CCN(Cc3c(O)cc4c(c3O)-c3cc(ccc3O)C3NC(=O)C5NC(=O)C6NC(=O)C(Cc7ccc(c(Cl)c7)Oc7cc5cc(c7O)Oc5ccc(cc5Cl)C(O)C(NC3=O)C(=O)N[C@H]4C(=O)NCCCN(C)C)NC(=O)C(N)c3ccc(O)c(c3)Oc3cc(O)cc6c3)CC2)cc1 (stereo not given in full) | < 3.30 | < 3.60 | 5.30 and 4.89 | 5.40 | 4.54 | 3.97 | – | 5.52 | 20 µM (≈ 30.5 µg/mL) | 5.62 | 5.46 |
| CCCCc1ccc(CNC2C(Oc3c4cc5cc3Oc3ccc(cc3Cl)C(O)C3NC(=O)C(NC(=O)C5NC(=O)C5NC(=O)C(Cc6ccc(cc6)O4)NC(=O)C(NC)c4ccc(O)c(c4)Oc4cc(O)c(Cl)c5c4)c4ccc(O)c(c4)-c4c(O)cc(O)cc4[C@H](C(=O)NCCCN(C)C)NC3=O)OC(C(=O)NCCCN(C)C)C(O)C2O)cc1 (stereo not given in full) | < 3.60 | – | – | – | 4.44 | 4.18 | < 4.30 | 4.92 | > 100 µM | < 4.70 | – |
| NC1C(=O)NC2Cc3ccc(c(Cl)c3)Oc3cc4cc(c3O)Oc3ccc(cc3Cl)C(O)C3NC(=O)C(NC(=O)C4NC(=O)C(NC2=O)c2cc(O)cc(c2)Oc2cc1ccc2O)c1ccc(O)c(c1)-c1c(cc(O)c(CNC2C4CC5CC(C4)CC2C5)c1O)[C@H](C(=O)NC1C2CC4CC(C2)CC1C4)NC3=O (stereo not given in full) | < 3.60 | – | – | – | 3.69 | < 3.60 | 5.46 | 5.60 | > 20 µM | 5.70 | – |
| COC(=O)[C@@H]1NC(=O)C2NC(=O)C(NC(=O)C(N)c3cc(Oc4ccc(CC(NC(=O)OCc5ccccc5)C(=O)O)cc4Cl)c(O)c(c3)Oc3ccc(cc3Cl)C2O)c2ccc(O)c(c2)-c2c1cc(O)c(CNC1C3CC4CC(C3)CC1C4)c2O (stereo not given in full) | < 3.60 | – | – | – | 3.74 | < 3.60 | 4.43 | 4.77 | > 100 µM | 4.41 | – |

Further lines, with some results ahead:

| pIC50 (CCRF-CEM; Homo sapiens, CCRF-CEM) | pIC50 (CCRF-CEM; ccrf-cem) | pEC50 [2] | pEC50 [3] | pIC50 (L1210) | pIC50 (MOLT-4) | pEC50 ([2]; Human immunodeficiency virus 2) | pEC50 ([3]; Human immunodeficiency virus 1) | Compound | MIC (Mus musculus [1]) | pEC50 (Mus musculus [4]; Mus musculus, C3H/3T3) | pEC50 (Mus musculus [4]) |
| --- | --- | --- | --- | --- | --- | --- | --- | --- | --- | --- | --- |
| 4.52 | – | – | – | 4.52 | < 5.00 | < 5.00 | < 5.00 | CCCCCCCCCCNC(=O)[C@H]1NC(=O)[C@H]2NC(=O)[C@H](NC(=O)[C@@H]3NC(=O)[C@H](CC(N)=O)NC(=O)[C@H](NC(=O)[C@@H](CC(C)C)NC)[C@H](O)c4ccc(c(Cl)c4)Oc4cc3cc(c4O[C@@H]3O[C@H](CO)[C@@H](O)[C@H](O)[C@H]3O[C@H]3C[C@](C)(N)C(O)[C@H](C)O3)Oc3ccc(cc3Cl)[C@H]2O)c2ccc(O)c(c2)-c2c(O)cc(O)cc21 (stereo not given in full) | 20 µM (≈ 31.8 µg/mL) | < 5.40 | – |
| 3.97 | – | – | – | 3.87 | 4.14 | < 4.30 | 4.66 | CN[C@H](CC(C)C)C(=O)N[C@H]1C(=O)N[C@@H](CC(N)=O)C(=O)N[C@H]2C(=O)N[C@H]3C(=O)N[C@H](C(=O)N[C@H](C(=O)O)c4cc(O)c(CNCc5ccc(-c6ccc(Cl)cc6)cc5)c(O)c4-c4cc3ccc4O)[C@H](O[C@H]3C[C@](C)(N)[C@@H](O)[C@H](C)O3)c3ccc(cc3)Oc3cc2cc(c3O[C@@H]2O[C@H](CO)[C@@H](O)[C@H](O)[C@H]2O[C@H]2C[C@](C)(N)[C@@H](O)[C@H](C)O2)Oc2ccc(cc2Cl)[C@H]1O | > 20 µM | < 5.40 | – |
| 4.46 | – | – | – | 4.39 | 4.47 | < 5.00 | < 5.00 | CN[C@H](CC(C)C)C(=O)N[C@H]1C(=O)N[C@@H](CC(N)=O)C(=O)N[C@H]2C(=O)N[C@H]3C(=O)N[C@H](C(=O)N[C@H](C(=O)NCc4ccc(-c5ccccc5)cc4)c4cc(O)cc(O)c4-c4cc3ccc4O)[C@H](O[C@H]3C[C@](C)(N)[C@@H](O)[C@H](C)O3)c3ccc(cc3)Oc3cc2cc(c3O[C@@H]2O[C@H](CO)[C@@H](O)[C@H](O)[C@H]2O[C@H]2C[C@](C)(N)[C@@H](O)[C@H](C)O2)Oc2ccc(cc2Cl)[C@H]1O | 4 µM (≈ 6.89 µg/mL) | < 6.10 | – |
| 3.62 | – | – | – | 4.14 | < 3.60 | 4.77 | 4.89 | NC1Cc2ccc(c(Cl)c2)Oc2cc3cc(c2O)Oc2ccc(cc2Cl)C(O)C2NC(=O)C(NC(=O)C3NC(=O)C(c3cc(O)cc(Oc4cc(C5NC(=S)N(c6ccccc6)C5=O)ccc4O)c3)NC1=O)c1ccc(O)c(c1)-c1c(cc(O)c(CNC3C4CC5CC(C4)CC3C5)c1O)[C@H](C(=O)O)NC2=O (stereo not given in full) | > 100 µM | 5.54 | – |
| < 3.60 | – | – | – | 3.67 | < 3.60 | 4.77 | 5.30 | CNC(=O)[C@@H]1NC(=O)C2NC(=O)C(NC(=O)C3NC(=O)C4NC(=O)C(Cc5ccc(c(Cl)c5)Oc5cc3cc(c5O)Oc3ccc(cc3Cl)C2O)NC(=O)C(N)c2ccc(O)c(c2)Oc2cc(O)cc4c2)c2ccc(O)c(c2)-c2c1cc(O)c(CNC1C3CC4CC(C3)CC1C4)c2O (stereo not given in full) | > 20 µM | 5.02 | – |
| < 4.00 | – | – | – | < 4.00 | < 4.00 | 4.92 | 5.01 | CCCCc1ccc(CNCc2c(O)cc3c(c2O)-c2cc(ccc2O)C2NC(=O)C4NC(=O)C5NC(=O)C(Cc6ccc(c(Cl)c6)Oc6cc4cc(c6O)Oc4ccc(cc4Cl)C(O)C(NC2=O)C(=O)N[C@H]3C(=O)NC)NC(=O)C(N)c2ccc(O)c(c2)Oc2cc(O)cc5c2)cc1 (stereo not given in full) | 20 µM (≈ 27.7 µg/mL) | < 5.40 | – |
| < 4.00 | – | – | – | 4.15 | < 4.00 | 4.92 | 5.22 | CCCCc1ccc(CNCc2c(O)cc3c(c2O)-c2cc(ccc2O)C2NC(=O)C4NC(=O)C5NC(=O)C(Cc6ccc(c(Cl)c6)Oc6cc4cc(c6O)Oc4ccc(cc4Cl)C(O)C(NC2=O)C(=O)N[C@H]3C(=O)NC)NC(=O)C(NC(=O)OC(C)(C)C)c2ccc(O)c(c2)Oc2cc(O)cc5c2)cc1 (stereo not given in full) | 20 µM (≈ 29.7 µg/mL) | < 5.40 | – |
